“Also recorded” adds a separate entry of the source. Like-named read-outs stand apart in the source and are kept apart here.
How the values were obtained:
[1] = target: human carbonic anhydrase II (hCAII) (Homo sapiens, UniProt P00918); experiment: hCAII inhibition assay; format: biochemical
[2] = target: T1, matrix metalloproteinase-2 (MMP-2) (Homo sapiens, UniProt P08253); experiment: MMP-2 inhibition assay; format: biochemical
T1 sequence (P08253 110-660): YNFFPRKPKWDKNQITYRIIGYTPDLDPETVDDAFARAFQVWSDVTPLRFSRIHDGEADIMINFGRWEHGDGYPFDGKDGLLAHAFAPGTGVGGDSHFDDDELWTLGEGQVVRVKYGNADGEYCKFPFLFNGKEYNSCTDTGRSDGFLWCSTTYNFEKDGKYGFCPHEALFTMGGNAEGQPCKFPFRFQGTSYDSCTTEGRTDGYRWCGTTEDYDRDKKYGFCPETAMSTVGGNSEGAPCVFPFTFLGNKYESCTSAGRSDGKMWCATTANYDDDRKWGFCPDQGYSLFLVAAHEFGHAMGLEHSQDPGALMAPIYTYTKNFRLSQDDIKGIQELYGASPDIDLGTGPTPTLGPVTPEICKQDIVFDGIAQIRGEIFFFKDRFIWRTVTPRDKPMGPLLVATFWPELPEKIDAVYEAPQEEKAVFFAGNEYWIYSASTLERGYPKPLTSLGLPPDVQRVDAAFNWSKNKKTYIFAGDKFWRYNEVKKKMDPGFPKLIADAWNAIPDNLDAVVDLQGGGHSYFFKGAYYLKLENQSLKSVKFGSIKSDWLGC

[3] = target: hCAII; conditions: read-out: Ki hCAII; reported inhibitor; cited from earlier work
[4] = Reaction with L-cysteine methyl ester; format: physicochemical; conditions: equimolar 13, 24 h, 10% acetonitrile 90% water, pH 7.4, 1.25 mM
In short: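 Test compound and L-cysteine methyl ester were mixed in equimolar amounts at a final concentration of 1.25 mM. The solvent was 10% acetonitrile and 90% water at pH 7.4. The mixture was incubated for 24 h before analysis.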

[5] = Reactivity with DTNB; format: physicochemical; conditions: compound:DTNB 1:10, incubation 90 min, absorbance 412 nm

Row | IC50 ([1]; read-out: IC50 hCAII, ± 95% confidence interval) [µM] | IC50 hCAII ([1]; ± 95% confidence interval) | IC50 ([2]; read-out: IC50 MMP-2, ± 95% confidence interval) [µM] | Reactivity with L-cysteine methyl ester (13), disulfide formation by HPLC [4] | IC50 [1] [µM] | IC50 [2] [µM] | Compound | Ki [3] [µM] | Percent reactivity (conversion) with DTNB [5]
1 | > 200 | not active | > 200 | most stable compounds | – | – | S=c1[nH]c2ccccc2o1 [Compound 1, benzo[d]oxazole-2-(3H)-thione] | 0.97 | most stable compounds
2 | – | – | – | generate disulfide products with 13 | 19.4 ± 5.15 | > 200 | Oc1ccccc1S [Compound 11, 2-mercaptophenol, reference compound] | 0.63 | essentially quantitative conversion; also recorded: essential quantitative disulfide formation
3 | – | – | – | stable in the presence of 13 | 3.42 ± 0.34 | 76.6 ± 4.26 | S=C1Cc2ccccc2N1 [Compound 5, 2-indolinethione] | – | –
4 | – | – | – | – | – | – | C[C@H](CS)C(=O)N1CCC[C@H]1C(=O)O [Compound 12, captopril] | – | essentially quantitative conversion; also recorded: essential quantitative disulfide formation
